Active and inactive are the calls of the source. No cut-off for these calls is given here.
Legend:
Histone deacetylase 1 = Histone deacetylase 1 (Homo sapiens, UniProt Q13547); experiment: Inhibition of human recombinant HDAC1 incubated for 10 mins prior to substrate addition measured after 60 mins by spectrophotometric analysis
[1] = molecular target: T1, Histone deacetylase 7 (Homo sapiens) (UniProt Q8WUI4); experiment: Inhibition of human recombinant HDAC7 at 10 uM incubated for 10 mins prior to substrate addition measured after 60 mins by spectrophotometric analysis
T1 sequence (whole entry): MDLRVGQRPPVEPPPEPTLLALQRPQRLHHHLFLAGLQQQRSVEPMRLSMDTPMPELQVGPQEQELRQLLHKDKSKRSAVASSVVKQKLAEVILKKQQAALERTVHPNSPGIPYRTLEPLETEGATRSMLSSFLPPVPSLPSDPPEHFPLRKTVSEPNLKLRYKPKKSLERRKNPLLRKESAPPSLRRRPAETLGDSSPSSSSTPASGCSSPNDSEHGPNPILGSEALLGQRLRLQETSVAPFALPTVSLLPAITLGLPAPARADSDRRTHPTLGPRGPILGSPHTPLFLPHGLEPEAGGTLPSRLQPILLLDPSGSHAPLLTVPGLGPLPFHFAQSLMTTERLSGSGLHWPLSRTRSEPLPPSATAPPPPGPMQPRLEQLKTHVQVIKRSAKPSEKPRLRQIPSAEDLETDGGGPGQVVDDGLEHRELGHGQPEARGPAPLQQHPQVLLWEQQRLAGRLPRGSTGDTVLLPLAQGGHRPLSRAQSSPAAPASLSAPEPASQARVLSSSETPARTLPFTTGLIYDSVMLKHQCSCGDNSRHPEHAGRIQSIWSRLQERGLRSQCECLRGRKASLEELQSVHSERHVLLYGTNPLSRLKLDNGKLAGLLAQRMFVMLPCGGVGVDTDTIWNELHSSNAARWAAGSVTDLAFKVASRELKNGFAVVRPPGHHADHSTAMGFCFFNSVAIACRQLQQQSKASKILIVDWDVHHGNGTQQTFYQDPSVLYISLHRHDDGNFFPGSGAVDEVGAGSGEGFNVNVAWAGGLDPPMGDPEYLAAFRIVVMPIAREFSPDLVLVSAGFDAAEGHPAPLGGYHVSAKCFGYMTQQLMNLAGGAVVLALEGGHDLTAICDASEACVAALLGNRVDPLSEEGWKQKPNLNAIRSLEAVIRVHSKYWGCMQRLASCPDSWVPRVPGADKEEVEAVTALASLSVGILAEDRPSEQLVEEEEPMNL
Method in brief: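 Enzyme IC50 values are means of three experiments, with SAHA run as the positive control. Absence of activity was judged at 10 μM.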

DU-145 [2] = experiment: Growth inhibition of human DU145 cells by MTT assay; type: functional
A549 [3] = experiment: Growth inhibition of human A549 cells by MTT assay; type: functional
A-431 [4] = experiment: Growth inhibition of human A431 cells by MTT assay; type: functional
HT-1080 = experiment: Growth inhibition of human HT1080 cells by MTT assay; type: functional
Method in brief: (§1)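 MTT cell growth read-out, with SAHA as the positive control. GI50 values are means of three experiments. 10 μM was the concentration tested for scoring absence of activity.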

BGC-823 [5] = experiment: Growth inhibition of human BGC823 cells by MTT assay; type: functional
HUVEC [6] = experiment: Growth inhibition of HUVEC by MTT assay; type: functional; conditions: Homo sapiens
HeLa [7] = experiment: Growth inhibition of human HeLa cells by MTT assay; type: functional
HUVEC [8] = experiment: Growth inhibition of HUVEC at 10 uM by MTT assay; type: functional, cell-based; conditions: Homo sapiens; method in brief: as §1
A549 [9] = experiment: Growth inhibition of human A549 cells at 10 uM by MTT assay; type: functional, cell-based; method in brief: as §1
HeLa [10] = experiment: Growth inhibition of human HeLa cells at 10 uM by MTT assay; type: functional, cell-based; method in brief: as §1
BGC-823 [11] = experiment: Growth inhibition of human BGC823 cells at 10 uM by MTT assay; type: functional, cell-based; method in brief: as §1
A-431 [12] = experiment: Growth inhibition of human A431 cells at 10 uM by MTT assay; type: functional, cell-based; method in brief: as §1
DU-145 [13] = experiment: Growth inhibition of human DU145 cells at 10 uM by MTT assay; type: functional, cell-based; method in brief: as §1

Sequence of Histone deacetylase 1 (Q13547 whole entry): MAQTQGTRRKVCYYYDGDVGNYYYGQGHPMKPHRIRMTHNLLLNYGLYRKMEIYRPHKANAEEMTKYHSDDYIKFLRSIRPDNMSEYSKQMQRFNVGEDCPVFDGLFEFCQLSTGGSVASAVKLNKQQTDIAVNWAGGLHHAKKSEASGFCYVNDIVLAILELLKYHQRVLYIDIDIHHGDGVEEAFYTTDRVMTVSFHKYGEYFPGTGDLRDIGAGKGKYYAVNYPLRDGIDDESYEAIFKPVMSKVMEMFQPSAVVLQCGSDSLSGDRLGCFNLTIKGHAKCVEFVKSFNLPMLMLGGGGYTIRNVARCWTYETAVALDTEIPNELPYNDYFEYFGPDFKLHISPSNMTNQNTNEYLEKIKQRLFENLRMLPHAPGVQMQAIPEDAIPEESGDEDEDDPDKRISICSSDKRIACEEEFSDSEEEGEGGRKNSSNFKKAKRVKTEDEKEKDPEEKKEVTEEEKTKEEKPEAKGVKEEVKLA

For `O=C(CCCCc1cn(Cc2ccc(F)cc2F)nn1)NO`, the IC50 (Histone deacetylase 1) was 1220 nM and the inhibition [1] was “inactive”.

With `O=C(CCCCc1cn(Cc2ccc(-c3ccccc3)cc2)nn1)NO` the IC50 (Histone deacetylase 1) was 202 nM, the GI50 (DU-145 [2]) was 1210 nM and the GI50 (A549 [3]) was 2150 nM. For the same molecule, the GI50 (A-431 [4]) was 2990 nM, the inhibition [1] was “inactive” and the GI50 (HT-1080; Homo sapiens, HT-1080) was 2690 nM. For the same molecule, the GI50 (BGC-823 [5]) was 1800 nM, the GI50 (HUVEC [6]) was 5480 nM and the GI50 (HeLa [7]) was 3720 nM.

For `O=C(CCCCc1cn(Cc2ccc3ccccc3c2)nn1)NO`, the IC50 (Histone deacetylase 1) was 107 nM, the GI50 (DU-145 [2]) was 7230 nM and the “growth inhibition (GI)” value (HUVEC [8]) was “inactive”. For the same molecule, the “growth inhibition (GI)” value (A549 [9]) was “inactive”, the GI50 (A-431 [4]) was 5680 nM and the inhibition [1] was “inactive”. For the same molecule, the GI50 (HT-1080; Homo sapiens, HT-1080) was 4610 nM, the GI50 (BGC-823 [5]) was 6640 nM and the “growth inhibition (GI)” value (HeLa [10]) was “inactive”.

In the case of `CC(C)(C)c1ccc(Cn2cc(CCCCC(=O)NO)nn2)cc1`, the IC50 (Histone deacetylase 1) is reported as 601 nM, the GI50 (DU-145 [2]) is reported as 7200 nM and the “growth inhibition (GI)” value (HUVEC [8]) is reported as “inactive”. The “growth inhibition (GI)” value (A549 [9]) was “inactive”, the “growth inhibition (GI)” value (BGC-823 [11]) was “inactive” and the “growth inhibition (GI)” value (A-431 [12]) was “inactive”. For the same molecule, the inhibition [1] was “inactive”, the GI50 (HT-1080; Homo sapiens, HT-1080) was 7370 nM and the “growth inhibition (GI)” value (HeLa [10]) was “inactive”.

`O=C(CCCCc1cn(Cc2cccc(-c3ccccc3)c2)nn1)NO` gave an IC50 (Histone deacetylase 1) of 58 nM, a GI50 (DU-145 [2]) of 1190 nM and a GI50 (A549 [3]) of 1470 nM. For the same molecule, the GI50 (A-431 [4]) was 4650 nM, the inhibition [1] was “inactive” and the GI50 (HT-1080; Homo sapiens, HT-1080) was 3140 nM. The GI50 (BGC-823 [5]) was 3050 nM, the GI50 (HUVEC [6]) was 1130 nM and the GI50 (HeLa [7]) was 3850 nM.

In the case of `O=C(CCCCc1cn(Cc2ccccc2Cn2cc(CCCCC(=O)NO)nn2)nn1)NO`, the IC50 (Histone deacetylase 1) is reported as 807 nM and the inhibition [1] is reported as “inactive”.

With `Cc1ccccc1Cn1cc(CCCCC(=O)NO)nn1` the IC50 (Histone deacetylase 1) was 1050 nM and the inhibition [1] was “inactive”.

For `O=C(CCCCc1cn(Cc2ccccn2)nn1)NO`, the IC50 (Histone deacetylase 1) was 2570 nM and the inhibition [1] was “inactive”.

In the case of `COc1ccc(Br)c(Cn2cc(CCCCC(=O)NO)nn2)c1`, the IC50 (Histone deacetylase 1) is reported as 159 nM, the GI50 (DU-145 [2]) is reported as 5620 nM and the “growth inhibition (GI)” value (HUVEC [8]) is reported as “inactive”. For the same molecule, the “growth inhibition (GI)” value (A549 [9]) was “inactive”, the “growth inhibition (GI)” value (BGC-823 [11]) was “inactive” and the “growth inhibition (GI)” value (A-431 [12]) was “inactive”. For the same molecule, the inhibition [1] was “inactive”, the GI50 (HT-1080; Homo sapiens, HT-1080) was 9940 nM and the “growth inhibition (GI)” value (HeLa [10]) was “inactive”.

With `O=C(CCCCc1cn(Cc2ccc(F)cc2)nn1)NO` the IC50 (Histone deacetylase 1) was 645 nM and the inhibition [1] was “inactive”.

In the case of `O=C(CCCCc1cn(Cc2ccc3ccccc3n2)nn1)NO`, the IC50 (Histone deacetylase 1) is reported as 246 nM, the GI50 (DU-145 [2]) is reported as 4060 nM and the “growth inhibition (GI)” value (HUVEC [8]) is reported as “inactive”. For the same molecule, the “growth inhibition (GI)” value (A549 [9]) was “inactive”, the “growth inhibition (GI)” value (BGC-823 [11]) was “inactive” and the “growth inhibition (GI)” value (A-431 [12]) was “inactive”. The inhibition [1] was “inactive”, the GI50 (HT-1080; Homo sapiens, HT-1080) was 10200 nM and the “growth inhibition (GI)” value (HeLa [10]) was “inactive”.

For `COc1ccc(Cn2cc(CCCCC(=O)NO)nn2)cc1`, the IC50 (Histone deacetylase 1) was 1850 nM and the inhibition [1] was “inactive”.

In the case of `O=C(CCCCc1cn(Cc2ccccc2)nn1)NO`, the IC50 (Histone deacetylase 1) is reported as 1680 nM and the inhibition [1] is reported as “inactive”.

In the case of `Cc1cc(C)cc(Cn2cc(CCCCC(=O)NO)nn2)c1`, the IC50 (Histone deacetylase 1) is reported as 269 nM, the “growth inhibition (GI)” value (HUVEC [8]) is reported as “inactive” and the “growth inhibition (GI)” value (A549 [9]) is reported as “inactive”. The “growth inhibition (GI)” value (BGC-823 [11]) was “inactive”, the “growth inhibition (GI)” value (A-431 [12]) was “inactive” and the inhibition [1] was “inactive”. The GI50 (HT-1080; Homo sapiens, HT-1080) was 8650 nM, the “growth inhibition (GI)” value (DU-145 [13]) was “inactive” and the “growth inhibition (GI)” value (HeLa [10]) was “inactive”.

In the case of `O=C(CCCCCCC(=O)Nc1ccccc1)NO` [VORINOSTAT], the GI50 (HT-1080) is reported as 4870 nM.

— ChEMBL document CHEMBL2380293, “Design, synthesis, and biological evaluation of novel histone deacetylase 1 inhibitors through click chemistry” (Bioorg Med Chem Lett, 2013)
